Among the data in ChEMBL document CHEMBL1131182, “Anti-AIDS agents. 34. Synthesis and structure-activity relationships of betulin derivatives as anti-HIV agents” (J Med Chem, 1998) are selectivity ratio, EC50 and IC50 values, retold here.

The nature of data set [1]: Therapeutic Index is the […] of the IC50 to that of EC50. It counts as cell-based. To be noted: human, H9 cells; read-out: TI.
Data set [2] has as its system H9. The data set is described as follows: Anti-HIV activity against acutely infected H9 lymphocytes. Activity expressed as concentration of compound able to suppress HIV replication by 50%. It counts as functional, cell-based. Particulars: Homo sapiens. The essentials: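 H9 cells (RPMI 1640, 10% FCS, L-glutamine, 37 °C, 5% CO2, log phase) infected 1 h with HIV-1 IIIB at MOI 0.1-0.01, washed and plated at 4 × 10^5 cells/mL with DMSO-dissolved samples (screen 100, 20, 4, 0.8 µg/mL final, further dilutions for actives). After 4 days, supernatant p24 was measured by antigen-capture ELISA against a standard curve. EC50 is 50% suppression of replication; at least two experiments averaged.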

In data set [3] the test system is H9. The data set is described as follows: Anti-HIV activity against acutely infected H9 lymphocytes. Activity expressed as concentration of compound toxic to 50% of mock-infected H9 cells. It counts as functional, cell-based. To be noted: Homo sapiens. The essentials: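 Uninfected H9 cells were exposed to DMSO-dissolved samples (screen 100, 20, 4, 0.8 µg/mL final) for 4 days at 37 °C, 5% CO2. Remaining cells were counted with a counter against medium-only controls. IC50 is the concentration toxic to 50% of mock-infected cells; at least two experiments averaged.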

pEC50, pIC50: −log10 of the molar value.

For the compound `C=C(C)[C@@H]1CC[C@]2(COC(=O)CC(C)(C)CC(=O)O)CC[C@]3(C)[C@H](CC[C@@H]4[C@@]5(C)CCC(=O)C(C)(C)[C@@H]5CC[C@]43C)[C@@H]12`, the selectivity ratio in data set [1] amounted to 2.9.

Take `C=C(COC(=O)CC(C)(C)CC(=O)O)[C@@H]1CC[C@]2(COC(=O)CC(C)(C)CC(=O)O)CC[C@]3(C)[C@H](CC[C@@H]4[C@@]5(C)CC[C@H](OC(=O)CC(C)(C)CC(=O)O)C(C)(C)[C@@H]5CC[C@]43C)[C@@H]12`: in the data set with H9 [2], the pEC50 is 7.35. In the data set on H9 [3], this compound had a negative-log IC50 (pIC50) of 4.76. In addition, the selectivity ratio in data set [1] was determined as 389.

Turning to `C=C(C)[C@@H]1CC[C@]2(CO)CC[C@]3(C)[C@H](CC[C@@H]4[C@@]5(C)CC[C@@H](O)C(C)(C)[C@@H]5CC[C@]43C)[C@@H]12` [3-EPI-BETULIN], the pEC50 in the data set on H9 [2] was 5.44. In addition, the negative-log IC50 (pIC50) with H9 [3] was 4.91. Besides, in data set [1], the selectivity ratio turned out to be 3.4.

As for `CC(CC(=O)O)CC(=O)OC[C@]12CC[C@@H](C(C)C)[C@@H]1[C@H]1CC[C@@H]3[C@@]4(C)CC[C@H](OC(=O)CC(C)CC(=O)O)C(C)(C)[C@@H]4CC[C@@]3(C)[C@]1(C)CC2` (some centres not stated), in the data set with H9 [2], the pEC50 is 7.23. In addition, in the data set with H9 [3], the pIC50 is 4.72. Further, the selectivity ratio in data set [1] was found to be 325.

Consider `C=C(C)[C@@H]1CC[C@]2(COC(=O)CC(C)(C)CC(=O)O)CC[C@]3(C)[C@H](CC[C@@H]4[C@@]5(C)CC=CC(C)(C)[C@@H]5CC[C@]43C)[C@@H]12`, for which the selectivity ratio in data set [1] turned out to be 5.2.

`C=C(C)[C@@H]1CC[C@]2(CNC(=O)CC3(CC(=O)O)CCCC3)CC[C@]3(C)[C@H](CC[C@@H]4[C@@]5(C)CC[C@H](NC(=O)CC6(CC(=O)O)CCCC6)C(C)(C)[C@@H]5CC[C@]43C)[C@@H]12` had a pEC50 in the data set with H9 [2] of 5.32. Moreover, the negative-log IC50 (pIC50) in the data set with H9 [3] was 4.82. Besides, in data set [1], the selectivity ratio was 3.1.

In the data set with H9 [2], `C=C(COC(C)=O)[C@@H]1CC[C@]2(COC(C)=O)CC[C@]3(C)[C@H](CC[C@@H]4[C@@]5(C)CC[C@H](OC(C)=O)C(C)(C)[C@@H]5CC[C@]43C)[C@@H]12` showed a pEC50 of 4.99. In the data set with H9 [3], this compound had a pIC50 of 4.60. The selectivity ratio in data set [1] was found to be 2.5.

On to `CC(C)[C@@H]1CC[C@]2(COC(=O)CC(C)(C)CC(=O)O)CC[C@]3(C)[C@H](CC[C@@H]4[C@@]5(C)CC[C@H](OC(=O)CC(C)(C)CC(=O)O)C(C)(C)[C@@H]5CC[C@]43C)[C@@H]12`, for which the selectivity ratio in data set [1] worked out at 2250.

In the case of `C=C(C)[C@@H]1CC[C@]2(COC(=O)CCC(=O)O)CC[C@]3(C)[C@H](CC[C@@H]4[C@@]5(C)CC[C@H](OC(=O)CCC(=O)O)C(C)(C)[C@@H]5CC[C@]43C)[C@@H]12`, the negative-log EC50 (pEC50) in the data set on H9 [2] is 5.42. In addition, the pIC50 in the data set with H9 [3] is 4.45. Also, in data set [1], the selectivity ratio came out at 9.3.

In the data set with H9 [2], `C=C(C)[C@@H]1CC[C@]2(COC(=O)CCCC(=O)O)CC[C@]3(C)[C@H](CC[C@@H]4[C@@]5(C)CC[C@H](OC(=O)CCCC(=O)O)C(C)(C)[C@@H]5CC[C@]43C)[C@@H]12` showed a negative-log EC50 (pEC50) of 5.42. The compound further had a negative-log IC50 (pIC50) in the data set on H9 [3] of 4.59. For the same compound, the selectivity ratio in data set [1] was determined as 6.8.

With `C=C(C)[C@@H]1CC[C@]2(C(=O)O)CC[C@]3(C)[C@H](CC[C@@H]4[C@@]5(C)CC[C@H](OC(=O)COCC(=O)O)C(C)(C)[C@@H]5CC[C@]43C)[C@@H]12`, the selectivity ratio in data set [1] stood at 1170.

Take `CC(C)[C@@H]1CC[C@]2(COC(=O)CC3(CC(=O)O)CCCC3)CC[C@]3(C)[C@H](CC[C@@H]4[C@@]5(C)CC[C@H](OC(=O)CC6(CC(=O)O)CCCC6)C(C)(C)[C@@H]5CC[C@]43C)[C@@H]12`: the selectivity ratio in data set [1] turned out to be 37.

With `C=C(C)[C@@H]1CC[C@]2(C(=O)O)CC[C@]3(C)[C@H](CC[C@@H]4[C@@]5(C)CC[C@H](OC(=O)CC(C)(C)C(=O)O)C(C)(C)[C@@H]5CC[C@]43C)[C@@H]12` [BEVIRIMAT], in the data set on H9 [2], the pEC50 was more than 9.46. Besides, the negative-log IC50 (pIC50) in the data set on H9 [3] was less than 5.15. Besides, the selectivity ratio in data set [1] was more than 20000.

`C=C(C)[C@@H]1CC[C@]2(COC(=O)CC3(CC(=O)O)CCCC3)CC[C@]3(C)[C@H](CC[C@@H]4[C@@]5(C)CC[C@H](O)C(C)(C)[C@@H]5CC[C@]43C)[C@@H]12` had a pEC50 with H9 [2] of 5.68. The compound also showed a negative logarithm of the IC50 (pIC50) in the data set with H9 [3] of 4.88. Also, the selectivity ratio in data set [1] amounted to 6.1.

In the case of `C=C(COC(=O)CC1(CC(=O)O)CCCC1)[C@@H]1CC[C@]2(COC(=O)CC3(CC(=O)O)CCCC3)CC[C@]3(C)[C@H](CC[C@@H]4[C@@]5(C)CC[C@H](OC(=O)CC6(CC(=O)O)CCCC6)C(C)(C)[C@@H]5CC[C@]43C)[C@@H]12`, the pEC50 in the data set with H9 [2] was 8.27. In the data set with H9 [3], this compound gave a negative logarithm of the IC50 (pIC50) of 5.16. The selectivity ratio in data set [1] was 1190.

On to `C=C(C)[C@@H]1CC[C@]2(CO)CC[C@]3(C)[C@H](CC[C@@H]4[C@@]5(C)CC[C@H](O)C(C)(C)[C@@H]5CC[C@]43C)[C@@H]12` [BETULIN], for which the selectivity ratio in data set [1] was found to be 1.9.

For `C=C(C)[C@@H]1CC[C@]2(CO)CC[C@]3(C)[C@H](CC[C@@H]4[C@@]5(C)CC=CC(C)(C)[C@@H]5CC[C@]43C)[C@@H]12`, in data set [1], the selectivity ratio amounted to 2.7.

For `C=C(C)[C@@H]1CC[C@]2(COC(=O)CC3(CC(=O)O)CCCC3)CC[C@]3(C)[C@H](CC[C@@H]4[C@@]5(C)CC[C@H](OC(=O)CC6(CC(=O)O)CCCC6)C(C)(C)[C@@H]5CC[C@]43C)[C@@H]12`, the selectivity ratio in data set [1] was determined as 267.

In the case of `C=C(C)[C@@H]1CC[C@]2(C(=O)O)CC[C@]3(C)[C@H](CC[C@@H]4[C@@]5(C)CC[C@H](OC(=O)C(C)(C)CC(=O)O)C(C)(C)[C@@H]5CC[C@]43C)[C@@H]12`, the selectivity ratio in data set [1] worked out at 5.9.

On to `C=C(C)[C@@H]1CC[C@]2(COC(=O)CC3(CC(=O)O)CCCC3)CC[C@]3(C)[C@H](CC[C@@H]4[C@@]5(C)CC=CC(C)(C)[C@@H]5CC[C@]43C)[C@@H]12`, for which the pEC50 with H9 [2] was 5.07. This compound gave a pIC50 in the data set on H9 [3] of 4.44. Also, the selectivity ratio in data set [1] was 4.3.

In the data set on H9 [2], `C=C(C)[C@@H]1CC[C@]2(COC(=O)CC(C)CC(=O)O)CC[C@]3(C)[C@H](CC[C@@H]4[C@@]5(C)CC[C@H](OC(=O)CC(C)CC(=O)O)C(C)(C)[C@@H]5CC[C@]43C)[C@@H]12` (some centres not stated) had a pEC50 of 8.41. Moreover, the pIC50 in the data set with H9 [3] was 4.68. Moreover, in data set [1], the selectivity ratio was 5310.

With `C=C(C)[C@@H]1CC[C@]2(COC(=O)C34CC5CC(CC(C5)C3)C4)CC[C@]3(C)[C@H](CC[C@@H]4[C@@]5(C)CC[C@H](OC(=O)CC(C)(C)CC(=O)O)C(C)(C)[C@@H]5CC[C@]43C)[C@@H]12`, in the data set on H9 [2], the negative logarithm of the EC50 (pEC50) was 5.53. The compound also had a pIC50 with H9 [3] of less than 3.87. In data set [1], the selectivity ratio is more than 44.8.

In the data set with H9 [2], `C=C(C)[C@@H]1CC[C@]2(/C=N/OC(=O)CC(C)(C)CC(=O)O)CC[C@]3(C)[C@H](CC[C@@H]4[C@@]5(C)CC/C(=N\OC(=O)CC(C)(C)CC(=O)O)C(C)(C)[C@@H]5CC[C@]43C)[C@@H]12` had a negative logarithm of the EC50 (pEC50) of 5.34. This compound gave a pIC50 with H9 [3] of 4.81. Further, the selectivity ratio in data set [1] was 3.4.

On to `C=C(C)[C@@H]1CC[C@]2(COC(=O)CC(C)(C)CC(=O)O)CC[C@]3(C)[C@H](CC[C@@H]4[C@@]5(C)CC[C@H](OC(=O)CC(C)(C)CC(=O)O)C(C)(C)[C@@H]5CC[C@]43C)[C@@H]12`, for which the selectivity ratio in data set [1] came to 21500.

In the case of `C=C(C)[C@@H]1CC[C@]2(CNC(=O)CC(C)(C)CC(=O)O)CC[C@]3(C)[C@H](CC[C@@H]4[C@@]5(C)CC[C@H](NC(=O)CC(C)(C)CC(=O)O)C(C)(C)[C@@H]5CC[C@]43C)[C@@H]12`, the pEC50 in the data set with H9 [2] is 6.24. Further, the negative logarithm of the IC50 (pIC50) in the data set with H9 [3] was 4.69. Besides, in data set [1], the selectivity ratio was determined as 36.6.

In the data set with H9 [2], `C=C(C)[C@@H]1CC[C@]2(COC(=O)CC(C)(C)CC(=O)O)CC[C@]3(C)[C@H](CC[C@@H]4[C@@]5(C)CC[C@@H](OC(=O)CC(C)(C)CC(=O)O)C(C)(C)[C@@H]5CC[C@]43C)[C@@H]12` gave a negative logarithm of the EC50 (pEC50) of less than 4.86. Moreover, the pIC50 with H9 [3] is 4.47. In data set [1], the selectivity ratio was less than 2.4.

Turning to `C=C(CO)[C@@H]1CC[C@]2(CO)CC[C@]3(C)[C@H](CC[C@@H]4[C@@]5(C)CC[C@H](O)C(C)(C)[C@@H]5CC[C@]43C)[C@@H]12` [30-HYDROXY-BETULIN], the pEC50 with H9 [2] was 4.29. Further, the negative-log IC50 (pIC50) in the data set with H9 [3] was less than 3.85. For the same compound, in data set [1], the selectivity ratio is 2.8.

For the compound `C=C(C)[C@@H]1CC[C@]2(COC(=O)CC(C)(C)CC(=O)O)CC[C@]3(C)[C@H](CC[C@@H]4[C@@]5(C)CC[C@H](O)C(C)(C)[C@@H]5CC[C@]43C)[C@@H]12`, the selectivity ratio in data set [1] came out at 7.8.

In the case of `C=C(C)[C@@H]1CC[C@]2(COC(=O)CC(C)(CC)CC(=O)O)CC[C@]3(C)[C@H](CC[C@@H]4[C@@]5(C)CC[C@H](OC(=O)CC(C)(CC)CC(=O)O)C(C)(C)[C@@H]5CC[C@]43C)[C@@H]12` (some centres not stated), in data set [1], the selectivity ratio came to 3480.

As for `C=C(C)[C@@H]1CC[C@]2(COC(C)=O)CC[C@]3(C)[C@H](CC[C@@H]4[C@@]5(C)CC[C@H](OC(C)=O)C(C)(C)[C@@H]5CC[C@]43C)[C@@H]12` [BETULIN DIACETATE], in the data set with H9 [2], the pEC50 was less than 3.72. Moreover, the pIC50 with H9 [3] was less than 3.72. The selectivity ratio in data set [1] is less than 1.

Take `CCC(C)(CC(=O)O)CC(=O)OC[C@]12CC[C@@H](C(C)C)[C@@H]1[C@H]1CC[C@@H]3[C@@]4(C)CC[C@H](OC(=O)CC(C)(CC)CC(=O)O)C(C)(C)[C@@H]4CC[C@@]3(C)[C@]1(C)CC2` (some centres not stated): the selectivity ratio in data set [1] was 248.
